Laboratory results published in PMC4186986 (Acta Pharmacologica Sinica, 2014).

Key:
Type in all cases: cell-based
[1] = tested on: cyclin A, cyclin E, CDK2 in MDA-MB-231 cells; experiment: Western blot of cell cycle regulatory proteins; details: MDA-MB-231, 48 h; compounds together with 1 nmol/L E2
Method in brief: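 MDA-MB-231 cells in DMEM/F12 with 10% charcoal-stripped FBS, seeded at 2×10^5 cells/well, treated 48 h with 1 nmol/L E2 plus test compound at several concentrations. Run on 12% SDS-PAGE, transferred to PVDF, probed overnight at 4 °C for cyclin A, cyclin E and CDK2, with ECL detection. GAPDH served as loading control; three independent experiments.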

MDA-MB-231 cells = experiment: MTT anti-proliferation assay, MDA-MB-231; details: Homo sapiens, MDA-MB-231, 48 h, read-out: MDA-MB-231 inhibition (%)
Method in brief: (§1)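 MCF-7 or MDA-MB-231 cells seeded at 10^5 cells/mL in phenol red-free DMEM/F12 with 10% charcoal-stripped FBS. Exposed to test compound at 0.01–100 μmol/L for 48 h (37 °C, 5% CO2), then MTT (5 mg/mL stock) for 4 h. Formazan dissolved in DMSO; absorbance read at 570 nm. Inhibition taken relative to DMSO-treated cells set as 100% viability; single-point values at 100 μmol/L final.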

MCF-7 cells = experiment: MTT anti-proliferation assay, MCF-7; details: Homo sapiens, MCF7, 48 h, read-out: MCF-7 inhibition (%)
Method in brief: as §1

Compound | expression level of CDK2 [1] | expression level of cyclin A [1] | expression level of cyclin E [1] | inhibition at 100 µM (MDA-MB-231 cells) [%] | inhibition at 100 µM (MCF-7 cells) [%]
C[C@]12CC[C@@H]3c4ccc(O)cc4CC[C@H]3[C@@H]1CC[C@@H]2O [Estradiol, 17β-estrodial] | increased the expression | increased the expression | increased the expression |  | 
CC/C(=C(\c1ccccc1)c1ccc(OCCN(C)C)cc1)c1ccccc1 [Tamoxifen] |  |  |  | 80.5 | 93.3
